Measured values taken from ChEMBL document CHEMBL3784976 (J Med Chem, 2016).
Values after ≈ are worked out from the molar mass of the structure shown. Active and inactive are the calls of the source. The rule behind the calls is not given here.

Columns and labels:
[1] = Ratio of unbound plasma concentration in Harlan Sprague-Dawley rat model of AITC-induced flinching at 30 mg/kg, po to IC50 for rat TRPA1 expressed in tetracycline-inducible T-REx expression system transfected CHO cells by 45Ca2+ uptake assay; format: ADME, organism-based; conditions: in vivo
How it was run: (§1)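 Rats dosed orally at 1, 3, 10 or 30 mg/kg in 2% HPMC/1% Tween-80 vehicle. After 1 h, unbound plasma concentration measured (n = 8 per dose), intraplantar AITC (0.1%) given and flinching scored over the first minute. Unbound concentration divided by in vitro rat TRPA1 45Ca2+ IC50.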

[2] = species on record: Cavia porcellus; assay: Displacement of [3H]NBTI from adenosine transporter in guinea pig cerebral cortex assessed as remaining radioligand binding at 10 uM after 30 mins by scintillation counting method relative to control; format: tissue-based
[3] = target: Sodium channel protein type 9 subunit alpha (Mus musculus) (UniProt Q62205); assay: Inhibition of Nav1.7 in mouse DRG neurons at 10 uM relative to control
Sodium channel protein type 9 subunit alpha (Mus musculus), sequence (Q62205 whole entry, looked up): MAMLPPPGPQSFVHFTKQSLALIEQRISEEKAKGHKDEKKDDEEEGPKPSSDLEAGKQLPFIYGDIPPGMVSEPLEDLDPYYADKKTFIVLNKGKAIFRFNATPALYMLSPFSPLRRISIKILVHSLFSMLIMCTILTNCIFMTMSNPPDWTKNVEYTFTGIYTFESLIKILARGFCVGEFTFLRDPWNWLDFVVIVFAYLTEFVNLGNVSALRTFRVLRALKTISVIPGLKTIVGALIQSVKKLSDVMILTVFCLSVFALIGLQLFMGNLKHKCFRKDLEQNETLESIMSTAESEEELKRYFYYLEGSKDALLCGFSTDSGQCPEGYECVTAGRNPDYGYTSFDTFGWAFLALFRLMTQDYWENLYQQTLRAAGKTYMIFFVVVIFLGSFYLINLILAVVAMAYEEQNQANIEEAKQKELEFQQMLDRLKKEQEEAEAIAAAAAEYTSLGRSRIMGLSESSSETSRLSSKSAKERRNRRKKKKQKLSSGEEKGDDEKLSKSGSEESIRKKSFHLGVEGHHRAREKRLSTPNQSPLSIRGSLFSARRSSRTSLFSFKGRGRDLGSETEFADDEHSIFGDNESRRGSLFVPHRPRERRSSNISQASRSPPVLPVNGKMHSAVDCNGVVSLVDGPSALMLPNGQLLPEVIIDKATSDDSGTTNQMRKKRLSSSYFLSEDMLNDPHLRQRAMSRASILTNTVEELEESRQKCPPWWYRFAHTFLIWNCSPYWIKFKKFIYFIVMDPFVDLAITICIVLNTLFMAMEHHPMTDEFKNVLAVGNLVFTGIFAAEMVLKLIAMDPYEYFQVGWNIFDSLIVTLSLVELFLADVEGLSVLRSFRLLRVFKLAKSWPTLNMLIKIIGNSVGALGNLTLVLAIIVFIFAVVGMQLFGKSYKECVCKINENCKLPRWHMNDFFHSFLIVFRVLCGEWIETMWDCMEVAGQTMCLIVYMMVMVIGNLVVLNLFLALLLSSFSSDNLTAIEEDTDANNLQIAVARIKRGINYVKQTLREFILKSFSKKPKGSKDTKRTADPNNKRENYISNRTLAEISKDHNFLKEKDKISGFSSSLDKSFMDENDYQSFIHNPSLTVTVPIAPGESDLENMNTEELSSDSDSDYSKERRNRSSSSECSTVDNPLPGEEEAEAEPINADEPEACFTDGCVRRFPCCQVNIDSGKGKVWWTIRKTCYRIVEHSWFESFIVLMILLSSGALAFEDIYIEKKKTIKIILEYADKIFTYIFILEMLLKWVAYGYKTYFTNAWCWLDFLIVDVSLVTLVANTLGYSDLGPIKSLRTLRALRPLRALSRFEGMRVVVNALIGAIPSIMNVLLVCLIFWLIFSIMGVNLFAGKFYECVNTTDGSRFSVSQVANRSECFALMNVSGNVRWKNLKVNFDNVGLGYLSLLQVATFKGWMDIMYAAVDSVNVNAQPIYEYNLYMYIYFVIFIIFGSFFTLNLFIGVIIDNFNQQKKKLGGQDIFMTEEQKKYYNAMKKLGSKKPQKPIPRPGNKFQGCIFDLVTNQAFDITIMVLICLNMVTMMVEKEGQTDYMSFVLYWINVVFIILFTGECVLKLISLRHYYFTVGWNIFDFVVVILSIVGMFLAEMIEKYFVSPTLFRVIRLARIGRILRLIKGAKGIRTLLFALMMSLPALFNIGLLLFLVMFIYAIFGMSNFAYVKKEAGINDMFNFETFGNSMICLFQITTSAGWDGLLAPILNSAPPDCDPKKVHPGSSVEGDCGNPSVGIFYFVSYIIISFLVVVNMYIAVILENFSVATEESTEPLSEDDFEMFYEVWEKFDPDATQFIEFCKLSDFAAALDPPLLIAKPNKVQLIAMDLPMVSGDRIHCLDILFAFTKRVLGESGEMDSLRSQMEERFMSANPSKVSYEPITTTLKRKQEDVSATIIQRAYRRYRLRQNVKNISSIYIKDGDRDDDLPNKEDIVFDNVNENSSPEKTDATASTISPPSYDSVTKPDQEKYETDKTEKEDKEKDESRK

[4] = target: D(1A) dopamine receptor (Homo sapiens) (UniProt P21728); assay: Displacement of [3H]SCH-23390 from human recombinant dopamine D1 receptor expressed in CHO cells assessed as remaining radioligand binding at 10 uM after 60 mins by scintillation counting method relative to control; format: cell-based
[5] = test system: Rattus norvegicus; assay: Antinociceptive activity in po dosed Harlan Sprague-Dawley rat assessed as inhibition of AITC-induced paw flinches pretreated for 1 hr followed by AITC injection measured for 1 min post injection; format: functional, organism-based
How it was run: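 Rats were dosed orally with vehicle (2% HPMC/1% Tween-80) or antagonist at 1, 3, 10 or 30 mg/kg. After 1 h, 0.1% AITC was injected into the left ventral hind paw. Flinching was recorded over the first minute post-injection. Unbound plasma concentrations were measured at 1 h (n = 8 per dose).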

[6] = target: Substance-P receptor (Homo sapiens) (UniProt P25103); assay: Displacement of [125I]-Substance P LYS3 from NK1 receptor in human U373MG cells assessed as remaining radioligand binding at 10 uM after 60 mins by scintillation counting method relative to control; format: cell-based; conditions: U-373MG ATCC
[7] = target: Transient receptor potential cation channel subfamily A member 1 (Rattus norvegicus, UniProt Q6RI86); assay: Antagonist activity at rat TRPA1 expressed in tetracycline-inducible T-REx expression system transfected CHO cells assessed as inhibition of AITC-induced Ca2+ influx preincubated for 2 mins followed by AITC addition measured for 2 mins by Fluo-4 dye based FLIPR assay; format: cell-based
Transient receptor potential cation channel subfamily A member 1, sequence (Q6RI86 whole entry): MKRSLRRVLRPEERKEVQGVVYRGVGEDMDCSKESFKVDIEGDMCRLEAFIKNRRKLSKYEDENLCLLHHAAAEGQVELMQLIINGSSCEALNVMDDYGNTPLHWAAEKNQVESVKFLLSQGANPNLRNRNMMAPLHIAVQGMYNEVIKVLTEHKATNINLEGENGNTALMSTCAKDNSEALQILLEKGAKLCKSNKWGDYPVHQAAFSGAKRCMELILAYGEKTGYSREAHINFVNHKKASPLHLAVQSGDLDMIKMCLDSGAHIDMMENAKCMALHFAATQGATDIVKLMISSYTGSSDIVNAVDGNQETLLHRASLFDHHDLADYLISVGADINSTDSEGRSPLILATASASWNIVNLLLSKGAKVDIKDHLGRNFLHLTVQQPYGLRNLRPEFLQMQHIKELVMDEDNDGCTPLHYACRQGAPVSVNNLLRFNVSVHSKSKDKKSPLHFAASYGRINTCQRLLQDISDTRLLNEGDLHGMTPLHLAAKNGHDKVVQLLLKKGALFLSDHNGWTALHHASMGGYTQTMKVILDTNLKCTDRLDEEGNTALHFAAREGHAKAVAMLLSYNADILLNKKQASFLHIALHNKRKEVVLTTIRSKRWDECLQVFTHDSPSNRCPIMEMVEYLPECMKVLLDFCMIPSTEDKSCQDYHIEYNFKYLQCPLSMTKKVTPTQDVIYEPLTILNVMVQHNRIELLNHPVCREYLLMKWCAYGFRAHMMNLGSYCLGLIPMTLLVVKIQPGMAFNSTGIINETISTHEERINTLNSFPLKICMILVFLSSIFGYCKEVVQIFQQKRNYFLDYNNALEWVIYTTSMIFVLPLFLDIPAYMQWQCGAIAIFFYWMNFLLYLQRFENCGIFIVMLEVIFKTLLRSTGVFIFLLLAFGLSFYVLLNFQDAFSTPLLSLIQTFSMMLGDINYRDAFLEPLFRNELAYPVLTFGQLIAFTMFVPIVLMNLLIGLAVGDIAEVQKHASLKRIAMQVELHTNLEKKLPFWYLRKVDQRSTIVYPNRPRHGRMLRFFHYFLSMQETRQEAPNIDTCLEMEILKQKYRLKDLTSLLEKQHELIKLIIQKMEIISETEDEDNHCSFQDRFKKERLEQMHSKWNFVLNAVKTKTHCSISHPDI

[8] = Solubility of compound in simulated intestinal fluid; format: ADME
[9] = species on record: Rattus norvegicus; assay: Displacement of [3H]diltiazem from L-type calcium channel diltiazem binding site in rat cerebral cortex assessed as remaining radioligand binding at 10 uM after 120 mins by scintillation counting method relative to control; format: tissue-based
[10] = Tmax in rat at 30 mg/kg, po; format: ADME, organism-based; conditions: in vivo
How it was run: (§2)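 Rats dosed orally at 30 mg/kg, or 10 mg/kg for one analogue, in 1% Tween 80/2% HPMC/97% water with methanesulfonic acid, pH 2.2.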

[11] = Ratio of fCmax in rat at 30 mg/kg, po to IC50 for rat TRPA1 expressed in tetracycline-inducible T-REx expression system transfected CHO cells by 45Ca2+ uptake assay
[12] = target: 5-hydroxytryptamine receptor 1A (Homo sapiens) (UniProt P08908); assay: Displacement of [3H]8-OH-DPAT from human recombinant 5HT1A receptor expressed in HEK293 cells assessed as remaining radioligand binding at 10 uM after 60 mins by scintillation counting method relative to control; format: cell-based
[13] = Oral bioavailability in rat at 30 mg/kg; format: ADME, organism-based; conditions: in vivo; how it was run: as §2
[14] = target: Sodium-dependent dopamine transporter (Homo sapiens) (UniProt Q01959); assay: Displacement of [3H]BTCP from human recombinant dopamine transporter expressed in CHO cells assessed as remaining radioligand binding at 10 uM after 120 mins by scintillation counting method relative to control; format: cell-based
Sodium-dependent dopamine transporter (Homo sapiens), sequence (Q01959 whole entry): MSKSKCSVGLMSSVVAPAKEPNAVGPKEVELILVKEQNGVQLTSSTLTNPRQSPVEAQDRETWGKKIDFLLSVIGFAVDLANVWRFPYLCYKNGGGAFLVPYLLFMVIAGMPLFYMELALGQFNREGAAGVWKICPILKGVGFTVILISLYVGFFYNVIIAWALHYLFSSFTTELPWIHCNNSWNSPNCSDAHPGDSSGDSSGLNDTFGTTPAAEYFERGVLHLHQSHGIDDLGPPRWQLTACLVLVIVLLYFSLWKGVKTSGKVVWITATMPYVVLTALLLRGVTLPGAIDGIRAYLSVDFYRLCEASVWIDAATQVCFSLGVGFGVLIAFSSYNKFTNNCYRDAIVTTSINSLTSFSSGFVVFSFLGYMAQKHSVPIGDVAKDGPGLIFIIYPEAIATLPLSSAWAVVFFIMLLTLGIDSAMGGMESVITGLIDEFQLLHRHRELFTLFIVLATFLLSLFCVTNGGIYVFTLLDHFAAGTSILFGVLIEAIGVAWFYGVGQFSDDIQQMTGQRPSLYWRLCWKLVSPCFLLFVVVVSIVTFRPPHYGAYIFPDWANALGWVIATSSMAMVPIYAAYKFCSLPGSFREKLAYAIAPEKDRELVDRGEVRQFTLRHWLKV

[15] = Apparent permeability from apical to basolateral side in MDCK cells expressing control vector after 120 mins by LC-MS/MS analysis; format: ADME, cell-based, Canis lupus familiaris; conditions: dog
[16] = Ratio of unbound plasma concentration in Harlan Sprague-Dawley rat model of AITC-induced flinching at 10 mg/kg, po to IC50 for rat TRPA1 expressed in tetracycline-inducible T-REx expression system transfected CHO cells by 45Ca2+ uptake assay; format: ADME, organism-based; conditions: in vivo; how it was run: as §1
[17] = target: Melanocortin receptor 4 (Homo sapiens) (UniProt P32245); assay: Displacement of [125I]NDP-a-MSH from human recombinant MC4 receptor expressed in CHO cells assessed as remaining radioligand binding at 10 uM after 120 mins by scintillation counting method relative to control; format: cell-based
[18] = species on record: Homo sapiens; assay: Binding affinity to human delta 2-type opioid receptor assessed as remaining radioligand binding at 10 uM by radioligand displacement assay relative to control
[19] = test system: Rattus norvegicus; assay: fCmax in rat at 30 mg/kg, po; format: ADME, organism-based; conditions: in vivo; how it was run: as §2
[20] = species on record: Rattus norvegicus; assay: Antagonist activity at rat TRPV3 assessed as inhibition of 2-APB-induced Ca2+ influx up to 10 uM preincubated for 2.5 mins followed by 2-APB addition measured for 1 min by luminescence assay
[21] = test system: Rattus norvegicus; assay: In vivo inhibition of TRPA1 in Harlan Sprague-Dawley rat model of AITC-induced flinching assessed as unbound plasma concentration based IC50; format: functional, organism-based
How it was run: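 Rats were given vehicle (2% HPMC/1% Tween-80) or compound orally at 1, 3, 10 or 30 mg/kg. After 1 h, 0.1% AITC was injected into one left ventral hind paw, and nocifensive flinching was recorded over the first minute. Unbound plasma concentration was measured at 1 h, n = 8 per dose. In vivo IC50/IC90 came from the exposure–response relationship across individual animals.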

[22] = target: Histamine H3 receptor (Homo sapiens) (UniProt Q9Y5N1); assay: Displacement of [3H]Na-Me-histamine from human recombinant histamine H3 receptor expressed in CHO cells assessed as remaining radioligand binding at 10 uM after 60 mins by scintillation counting method relative to control; format: cell-based
Histamine H3 receptor (Homo sapiens), sequence (Q9Y5N1 whole entry): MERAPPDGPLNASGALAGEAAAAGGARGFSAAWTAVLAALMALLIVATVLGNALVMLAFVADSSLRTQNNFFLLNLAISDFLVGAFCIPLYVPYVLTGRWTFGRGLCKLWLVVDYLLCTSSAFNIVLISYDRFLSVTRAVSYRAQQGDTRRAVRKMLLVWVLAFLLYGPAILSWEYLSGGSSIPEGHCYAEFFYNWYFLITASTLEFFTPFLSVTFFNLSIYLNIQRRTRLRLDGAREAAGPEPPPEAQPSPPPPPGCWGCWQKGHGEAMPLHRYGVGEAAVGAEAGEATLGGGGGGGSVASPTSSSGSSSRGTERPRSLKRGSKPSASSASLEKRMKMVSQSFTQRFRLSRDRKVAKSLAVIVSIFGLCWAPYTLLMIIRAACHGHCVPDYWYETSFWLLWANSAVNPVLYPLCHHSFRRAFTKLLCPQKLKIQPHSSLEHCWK

[23] = target: Cholecystokinin receptor type A (Homo sapiens) (UniProt P32238); assay: Displacement of [125I]CCK-8s from human recombinant CCK1 receptor expressed in CHO cells assessed as remaining radioligand binding at 10 uM after 60 mins by scintillation counting method relative to control; format: cell-based
Cholecystokinin receptor type A (Homo sapiens), sequence (P32238 whole entry): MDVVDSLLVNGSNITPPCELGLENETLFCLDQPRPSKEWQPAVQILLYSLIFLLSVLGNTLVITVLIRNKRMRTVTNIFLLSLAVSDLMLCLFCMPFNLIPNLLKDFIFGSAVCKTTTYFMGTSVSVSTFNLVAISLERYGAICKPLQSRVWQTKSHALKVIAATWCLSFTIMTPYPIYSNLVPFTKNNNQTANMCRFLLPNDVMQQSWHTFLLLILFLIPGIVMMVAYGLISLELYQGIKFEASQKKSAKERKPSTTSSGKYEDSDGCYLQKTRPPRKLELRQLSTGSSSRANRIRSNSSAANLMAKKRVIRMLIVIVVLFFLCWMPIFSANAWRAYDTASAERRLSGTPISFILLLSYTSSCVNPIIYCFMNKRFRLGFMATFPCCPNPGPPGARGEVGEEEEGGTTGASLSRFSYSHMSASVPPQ

[24] = target: Cytochrome P450 3A4 (Homo sapiens, UniProt P08684); assay: Inhibition of CYP3A4 in human liver microsomes using midazolam as substrate by LC-MS/MS analysis in presence of NADPH; format: ADME
Cytochrome P450 3A4, sequence (P08684 whole entry): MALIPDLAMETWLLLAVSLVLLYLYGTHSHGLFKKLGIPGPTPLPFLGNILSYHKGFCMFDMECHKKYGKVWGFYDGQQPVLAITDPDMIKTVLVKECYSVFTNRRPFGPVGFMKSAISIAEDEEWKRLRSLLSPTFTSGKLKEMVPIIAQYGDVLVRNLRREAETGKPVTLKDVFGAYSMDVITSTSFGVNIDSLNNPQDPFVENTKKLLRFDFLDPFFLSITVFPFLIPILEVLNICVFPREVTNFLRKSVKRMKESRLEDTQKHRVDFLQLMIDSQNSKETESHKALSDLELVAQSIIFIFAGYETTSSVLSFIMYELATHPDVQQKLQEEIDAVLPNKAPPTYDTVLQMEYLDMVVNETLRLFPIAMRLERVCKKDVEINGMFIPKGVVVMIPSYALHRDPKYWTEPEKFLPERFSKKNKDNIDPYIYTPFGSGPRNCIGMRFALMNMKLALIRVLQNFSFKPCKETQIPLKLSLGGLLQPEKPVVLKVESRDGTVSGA

[25] = target: Alpha-2A adrenergic receptor (Homo sapiens) (UniProt P08913); assay: Displacement of [3H]RX-821002 from human recombinant adrenergic alpha2A expressed in CHO cells assessed as remaining radioligand binding at 10 uM after 60 mins by scintillation counting method relative to control; format: cell-based
[26] = target: Muscarinic acetylcholine receptor M4 (Homo sapiens) (UniProt P08173); assay: Displacement of [3H]4-DAMP from human recombinant muscarinic M4 receptor expressed in CHO cells assessed as remaining radioligand binding at 10 uM after 60 mins by scintillation counting method relative to control; format: cell-based

Work on `Cn1cnc2ncn(Cc3nc(CCc4ccc(Cl)cc4)no3)c(=O)c21` yielded a Ratio [1] of 30.3, an Activity [2] of over 77% and an inhibition [3] of 10%. For the same molecule, the Activity [4] was over 77%, the inhibition [5] was “Dose-dependent effect” and the Activity [6] was over 77%. For the same molecule, the IC50 [7] was 20 nM, the solubility [8] was 248 µM (≈ 92 µg/mL) and the Activity [9] was over 77%. For the same molecule, the Tmax [10] was 48 min, the Ratio [11] was 31 and the Activity [12] was over 77%. The bioavailability [13] was 60%, the Activity [14] was over 77% and the Papp A→B at 2 h [15] was 44.5 ×10⁻⁶ cm/s. The Ratio [16] was 8.2, the Activity [17] was over 77% and the Activity [18] was over 77%. For the same molecule, the fCmax [19] was 2.2 µM, the inhibition [20] was “inactive” and the IC50 [21] was 350 nM. It also gave an Activity [22] of over 77%, an Activity [23] of over 77% and an IC50 [24] of over 27000 nM. The Activity [25] was over 77% and the Activity [26] was over 77%.
